Screens deposited in PubChem BioAssay by Broad Institute.
In the library only some 3.8% were active in any assay of this set; here they are far more common.
XiGFP reactiv – activators of inactive X chromosome reactivation, primary screen, imaging, XiGFP fibroblasts, GFP high-content imaging, set 2. AID 743238, 2013. 0.055% of 360,000 active. XiGFP mouse fibroblasts, % GFP-positive cells imaging, 3 d; cells co-treated with 5-aza-dC sensitizer; scaled so ellipticine positive control = 100%. activation, % at 7.58 µM;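 active = mean normalized replicate activation at least 10% and every replicate at or above 10%; inconclusive = only one of the two criteria met; inactive = mean below 10% and not all replicates reach 10%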;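 also: 0% = median of on-plate neutral control wells and 100% = ellipticine 6 µM median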
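Material: XiGFP fibroblasts, SV40-immortalized; Buffer or medium: DMEM containing 5-aza-dC; Compound dosing: single point; Times: 3 days compound exposure.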
FGF22 binding-1 – binders of human FGF22 protein, primary screen, FGF22 synaptogenesis inhibitor project, biophysical, thermal shift, single point; 1.5% of 340,000 active; AID 651658, 2012; Fibroblast growth factor 22 (Homo sapiens), Q9HCT0; recombinant FGF22 thermal shift, SYPRO orange fluorescence; percent of sucrose octasulfate shift, DMSO zero; activity (Tm shift, normalised), % at 9.99 µM;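 active = mean Tm shift, scaled 0 neutral to 100 positive control, at about 1.3% or above, every replicate too, limit read from the data; inconclusive = no clear call, values can overlap the other calls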
Target sequence (Q9HCT0 whole entry, looked up): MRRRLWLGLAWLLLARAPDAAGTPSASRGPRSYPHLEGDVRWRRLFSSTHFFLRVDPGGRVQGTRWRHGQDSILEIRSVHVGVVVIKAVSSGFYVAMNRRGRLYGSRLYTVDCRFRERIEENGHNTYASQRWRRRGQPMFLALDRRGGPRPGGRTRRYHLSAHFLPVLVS
SIRT5 block – SIRT5 desuccinylase inhibitors, primary screen, biochemical, fluorescence imaging, single point, set 5; 1.1% of 330,000 active; Purified SirT5, succinyl-peptide AMC, trypsin-coupled fluorescence; AID 652115, 2013; NAD-dependent protein deacylase sirtuin-5, mitochondrial (Homo sapiens), Q9NXA8; inhibition, % at 15 µM; in the data active = inhibition above about 15%; inconclusive = no clear call, values can overlap the other calls
Target sequence (Q9NXA8 whole entry, looked up): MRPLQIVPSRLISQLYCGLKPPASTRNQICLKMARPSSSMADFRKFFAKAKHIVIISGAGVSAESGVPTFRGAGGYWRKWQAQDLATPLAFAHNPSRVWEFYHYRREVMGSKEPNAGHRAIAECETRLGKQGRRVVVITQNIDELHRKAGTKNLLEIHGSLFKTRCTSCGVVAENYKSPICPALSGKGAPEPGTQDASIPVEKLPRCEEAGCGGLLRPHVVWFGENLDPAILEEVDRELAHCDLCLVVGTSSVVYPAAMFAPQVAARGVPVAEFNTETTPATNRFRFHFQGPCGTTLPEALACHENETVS
FN deposition inh – inhibitors of fibronectin matrix deposition, primary screen, AH1F cells, Alexa488-fibronectin fluorescence, plate reader; AH1F fibroblasts, overnight; inhibition, % at 12.6 µM; 0.086% of 350,000 active;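 active = mean inhibition across replicates of 30% or more, regardless of how many single replicates reach that level; inconclusive = mean under 30% yet at least half of replicates reach 30%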;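 also: positive control wells lacked labelled fibronectin entirely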
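Assay system: AH1F fibroblasts / Quantity: 10000 cells per well / Medium: DMEM plus 2% serum, read in PBS / Reagent: labelled fibronectin 24 nM / Dosing: single dose, pinned / Times: 1 h cell attachment, overnight exposure to compound and label / Signal: fluorescence, ex 485 nm, em 525 nm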
ARNT TACC3 PPI – disruptors of ARNT/TACC3 protein interaction, primary screen, biochemical, AlphaScreen, single concentration | Transforming acidic coiled-coil-containing protein 3 (Homo sapiens), Q9Y6A5 | AlphaScreen His-ARNT PAS-B/GST-TACC3 binding, luminescence; TACC3 fragment carries E629A point mutation | inhibition, % at 9.99 µM | 0.66% of 390,000 active | AID 623870, 2012;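 active = mean inhibition of replicates at least 50% and at least half of replicates each reaching 50%; inconclusive = half or more replicates reach 50% but mean below 50%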;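 also: 0% = complete ARNT plus TACC3 wells and 100% = ARNT alone without TACC3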
DENV2 CPE – inhibitors of DENV2 cytopathic effect, primary screen, cell-based, plate reader, single concentration | DENV2-infected cells, cytopathic effect rescue | CPE inhibition, % at 9.99 µM | 1.7% of 350,000 active | AID 651640, 2012; in the data active = CPE inhibition above about 20%, passing the limit was not always enough; inconclusive = no clear call, values can overlap the other calls; tested in BHK-21 cells;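 also: 0% = median of neutral control wells and 100% = median of positive control wells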
FGF22 binding-2 – binders of human FGF22 protein, dose response, FGF22 synaptogenesis inhibitor project, biophysical, thermal shift, cherry-pick retest. shares compounds with FGF22 binding-1. recombinant FGF22 thermal shift, SYPRO orange fluorescence. thermal shift activity, °C (ΔTm) at 38 µM. 2% of 1,000 active;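 active = fitted rise in melting shift crosses a set limit at or below the top valid dose tested; inconclusive = flat fit at mid-level activity, or a poor quality fit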
TSA no protein – compound-only thermal shift signal without protein, dose response, artefact control for FGF22 binder project, biochemical, cherry-picked samples, RT-PCR instrument | AC50, µM (highest dose often 38 µM) | AID 743019, 2013 | shares compounds with FGF22 binding-1 | 2% of 1,000 active | compound-only SYPRO orange thermal shift counter-screen, no protein;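 active = rising signal whose fitted curve reaches the 0.54 level within the top valid dose, showing a melting point, actives reach about 13 µM in these data; inactive = the rest, including activity in the opposite direction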; also: value is where the raw curve crosses a fixed level and not half-maximal
* marks the source's active call; other numbers are inactive results; i = inactive; ? = inconclusive; . = no result shown; [ ] = remark or other dose.

SMILES | XiGFP reactiv | FGF22 binding-1 | SIRT5 block | FN deposition inh | ARNT TACC3 PPI | DENV2 CPE | FGF22 binding-2 | TSA no protein
COc1ccccc1-c1ccc2c(c1)O[C@@H](CN(C)C(=O)Nc1cccc(F)c1)[C@H](C)CN([C@@H](C)CO)S2(=O)=O | 0.6 | 2.0* | 5.6 | . | -4.6 | 10.1 | -0.149 | 11.3µM*
Cc1ccsc1C(=O)NNC(=O)c1ccc(NS(=O)(=O)c2cccs2)cc1 | 0.2 | 1.6* | 8.2 | -0.5 | -9.3 | 0.7 | 0.021 | i
C[C@H]1CN([C@@H](C)CO)C(=O)c2cc(NC(=O)Nc3ccccc3)ccc2O[C@@H]1CN(C)S(=O)(=O)c1ccc(F)cc1 | -0.2 | -0.2 | -0.2 | -4.4 | 11.3 | 17.5 | . | .
O=C(NC(CC(=O)N1CCN(c2ccccc2)CC1)c1ccccc1)c1ccccc1 (configuration not stated) | 0.1 | -0.4 | . | . | . | -6.3 | . | .
COc1ccc(NC(=O)Nc2ccc3c(c2)[C@@H]2C[C@@H](CC(=O)NCc4ccncc4)O[C@H](CO)[C@@H]2O3)cc1 | 0.1 | -0.2 | -2.7 | . | -6.4 | 3.7 | . | .
C[C@H]1CN([C@@H](C)CO)C(=O)Cc2cc(N(C)C)ccc2O[C@@H]1CN(C)Cc1ccc(Cl)c(Cl)c1 | -1.0 | -1.9 | 3.2 | -28.7 | . | -4.3 | . | .
COc1ccc(CCC(C)NC(=O)Cc2ccc(OC)c(OC)c2)c(OC)c1 (configuration not stated) | 0.3 | 28.9* | -6.6 | -9.6 | -8.0 | -5.9 | 0.073 | i
C[C@H]1CN([C@@H](C)CO)C(=O)c2c(c3ccccc3n2C)-c2ccccc2CO[C@H]1CN(C)S(=O)(=O)c1ccccc1F | -1.0 | . | . | -2.2 | . | . | . | .
CSCCC(N=C1NS(=O)(=O)c2ccccc21)C(=O)NCc1ccccc1F (configuration not stated) | -0.2 | -0.3 | 0.5 | -6.0 | 5.7 | 4.2 | . | .
C[C@@H]1CN([C@@H](C)CO)S(=O)(=O)c2ccc(C#Cc3ccncc3)cc2O[C@@H]1CN(C)C | -0.2 | -0.5 | 6.5 | -4.2 | -1.4 | ? | . | .
O=C(CNc1ccccc1OC(F)F)N1CCc2ccccc21 | 0.0 | 1.4* | -3.8 | . | -7.4 | 1.1 | 0.067 | i
CC(C)NC(=O)N[C@H]1CC[C@@H](CC(=O)O)O[C@@H]1CO | 0.0 | 1.5* | 0.7 | -1.0 | -0.4 | 6.9 | 0.097[42 µM] | i
CO[C@@H](CN(C)Cc1cc(F)ccc1F)[C@H](C)CN([C@@H](C)CO)S(=O)(=O)c1ccc(Cl)cc1 | 0.0 | 0.1 | . | 0.2 | -6.1 | -4.1 | . | .
COCC#Cc1cnc2c(c1)C(=O)N([C@H](C)CO)C[C@H](C)[C@H](CN(C)C(=O)c1cnccn1)O2 | 0.4 | 3.2* | 5.3 | . | 7.1 | 11.1 | 0.075 | i
COc1cccc(NC(=O)N(C)C[C@@H]2Oc3cc(-c4ccccc4F)ccc3S(=O)(=O)N([C@@H](C)CO)C[C@H]2C)c1 | -0.1 | 1.7* | 8.3 | -14.8 | 0.0 | -2.5 | 0.076[42 µM] | i
CSc1ncccc1C(=O)Nc1ccc(S(=O)(=O)N2CCCC2)cc1 | -0.1 | 1.6* | 1.7 | -2.9 | -4.1 | -8.8 | 0.212 | i
CC(=O)Nc1c(Br)cc2c(c1Br)C(=O)c1ccccc1-2 | 0.2 | -0.2 | -1.9 | -0.1 | -8.1 | 3.4 | . | .
O=[N+]([O-])c1ccc2nc(NS(=O)(=O)c3ccccc3[N+](=O)[O-])sc2c1 | 0.1 | 2.4* | 2.0 | -0.9 | 7.4 | -9.5 | -0.439 | i
CC(C)NC(=O)Nc1ccc2c(c1)C(=O)N([C@@H](C)CO)C[C@@H](C)[C@@H](CN(C)C(=O)Nc1ccccc1)OCCCC[C@@H](C)O2 | 0.0 | 28.0* | 4.1 | -0.6 | . | -2.9 | 0.167 | i
Cc1ccc(-c2cnc3c(c2)C(=O)N([C@H](C)CO)C[C@@H](C)[C@H](CN(C)S(C)(=O)=O)O3)cc1 | -0.2 | . | . | . | . | . | . | .
COCC(=O)N1[C@@H]2c3ccc(C4=CCCC4)c(=O)n3C[C@@H]2[C@@H](CO)[C@@H]1C(=O)N1CCN(C)CC1 | 0.8 | . | -7.8 | . | . | 5.1 | . | .
CC(C)NC(=O)N(C)C[C@H]1OCCCC[C@H](C)Oc2ccc(N(C)C)cc2C(=O)N([C@H](C)CO)C[C@H]1C | . | 208.7* | 2.5 | . | 11.7 | 1.7 | 0.168[42 µM] | i
O=Cc1cc(OCc2ccccc2)ccc1[B-](F)(F)F | -0.1 | 1.5* | 0.4 | 9.4 | 3.9 | 0.3 | 0.012 | i
O=C(NCC1CCCO1)C1CCCN1C(=O)NC1CCCCC1 (configuration not stated) | . | . | . | -1.5 | 0.1 | . | . | .
COc1ccc(S(=O)(=O)Nc2ccc3c(c2)C(=O)N([C@@H](C)CO)C[C@@H](C)[C@@H](CN(C)C)OCCCC[C@@H](C)O3)cc1 | 0.5 | 2.1* | 2.0 | -6.4 | -2.0 | -3.6 | 0.075[42 µM] | i
SMILES | XiGFP reactiv | FGF22 binding-1 | SIRT5 block | FN deposition inh | ARNT TACC3 PPI | DENV2 CPE | FGF22 binding-2 | TSA no protein
C[C@@H]1CN([C@@H](C)CO)C(=O)c2cc(C3=CCCCC3)cnc2O[C@H]1CN(C)C(=O)c1ccc2c(c1)OCO2 | 0.0 | -0.2 | 5.9 | 1.4 | 1.8 | 1.4 | . | .
O=S(=O)(NC[C@H]1N[C@H](CO)[C@H]1c1ccccc1)c1ccccc1 | 0.2 | 2.4* | 2.2 | -12.5 | -7.9 | -8.0 | 0.136 | i
Cc1nc2ccc(NC(=O)c3ccc(C)c(S(=O)(=O)N4CCOCC4)c3)cc2s1 | 0.1 | 1.6* | 0.8 | 0.4 | . | 3.0 | 0.043 | i
COc1ccc(C2C(C(C)=O)=C(O)C(=O)N2CCCn2ccnc2)cc1OC (configuration not stated) | . | . | . | . | 5.6 | . | . | .
Cc1ccc(NC(=O)c2ccc(S(=O)(=O)NCc3cccnc3)cc2)c(C)c1 | 0.0 | 1.6* | -1.6 | -3.5 | . | 0.0 | 0.067 | i
CC(C)C#Cc1cnc2c(c1)C(=O)N([C@@H](C)CO)C[C@H](C)[C@H](CN(C)C(=O)c1cnccn1)O2 | 0.6 | 1.3* | 2.5 | 4.4 | -23.2 | 0.1 | 0.163[42 µM] | i
